Calls of active or inactive are those of the source. The calls are words filed in the database; no cut-off is given here.
Columns and labels:
[1] = target: T1, Nucleoside diphosphate kinase B (Homo sapiens, UniProt P22392); experiment: Binding affinity to NM23-H2 in human SiHa cells assessed as disruption of protein interaction with c-myc G-quadruplex DNA by measuring decrease in c-MYC protein expresson at 2 uM after 48 hrs by Western blot analysis; type: cell-based
Summary of the method: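 SiHa cells treated 48 h; lysates (30 μg) on 10% SDS-PAGE, nitrocellulose, anti-c-MYC overnight at 4 °C, HRP secondary, chemiluminescence; β-actin internal control; three repeats.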

[2] = Binding affinity to biotin-labeled 18-mer duplex DNA hairpin (unknown origin) at 40 uM after 30 mins by SPR analysis
[3] = Binding affinity to biotin-labeled Pu22 c-myc G-quadruplex DNA (unknown origin) by SPR analysis
[4] = target: T1, Nucleoside diphosphate kinase B; experiment: Binding affinity to NM23-H2 in human SiHa cells assessed as disruption of protein interaction with c-myc G-quadruplex DNA by measuring decrease in c-MYC mRNA level at 2 uM after 9 hrs by RT-PCR analysis; type: cell-based
Summary of the method: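 SiHa cells treated at 0, 0.5, 1.0, 2.0 μM for 9 h; TRIzol RNA, 1.5 μg reverse-transcribed with oligo(dT); semiquantitative PCR, 30 cycles, 58 °C annealing; bands normalized to β-actin, untreated 100%; three repeats.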

[5] = target: T1, Nucleoside diphosphate kinase B; experiment: Binding affinity to NM23-H2 (unknown origin) by SPR analysis
[6] = target: T1, Nucleoside diphosphate kinase B; experiment: Binding affinity to N-terminal NT-647-NHS labeled NM23-H2 (unknown origin) after 30 mins by MST analysis
Summary of the method: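 NM23-H2 N-terminally labeled with RED-NHS dye (20 μM protein, 30 min dark, RT), free dye removed; 200 nM labeled protein with compound from 500 μM, 16 twofold steps, 30 min RT in 50 mM Tris-HCl pH 7.4, 150 mM NaCl, 10 mM MgCl2, 0.05% Tween-20; KD at half-plateau.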

[7] = Binding affinity to Htg21 telomeric G-quadruplex DNA (unknown origin) at 40 uM after 30 mins by SPR analysis
SiHa [8] = experiment: Antiproliferative activity against human SiHa cells after 48 hrs by MTT assay; type: functional, cell-based
[9] = target: T1, Nucleoside diphosphate kinase B; experiment: Binding affinity to NM23-H2 (unknown origin) assessed as ratio of Kd for protein interaction with biotin-labeled Pu22 c-myc G-quadruplex DNA in presence and absence of compound after 1 hr by ELISA
[10] = target: T1, Nucleoside diphosphate kinase B; experiment: Binding affinity to NM23-H2 (unknown origin) up to 40 uM by SPR analysis
SiHa [11] = experiment: Antitumor activity against human SiHa cells xenografted in BALB/C nude mouse assessed as tumor weight at 1 mg/kg, ip administered daily after 3 weeks (reference value: 511.6 mg); type: functional
Mus musculus = experiment: Toxicity in BALB/C nude mouse xenografted with human SiHa cells assessed as change in body weight at 1 mg/kg, ip administered daily after 3 weeks; type: organism-based; details: in vivo, 504 h
Summary of the method: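 SiHa cells implanted in the right armpit of BALB/c nu/nu mice. At approximately 50 mm3, mice randomized (n = 8/group) to vehicle, compound 2.5 or 5.0 mg/kg, or doxorubicin 1.0 mg/kg, given ip daily for 3 weeks. Body weight and signs of pain, distress or discomfort monitored; tumors excised and weighed. Data given as mean ± SEM, t test against vehicle.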

SiHa [12] = experiment: Antitumor activity against human SiHa cells xenografted in BALB/C nude mouse assessed as tumor growth inhibition at 1 mg/kg, ip administered daily after 3 weeks relative to control; type: functional; details: 504 h, read-out: TGI

T1 sequence (P22392 whole entry): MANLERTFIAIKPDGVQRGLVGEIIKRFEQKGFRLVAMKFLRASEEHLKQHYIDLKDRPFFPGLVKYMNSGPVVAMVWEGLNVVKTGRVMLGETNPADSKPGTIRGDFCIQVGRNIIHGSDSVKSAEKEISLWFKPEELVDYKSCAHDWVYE

Question: What does the source list for `O=C(NCCCN1CCCC1)c1ccc(/C=C2\CCn3c2nc2cc(NCCN4CCCC4)c(F)cc2c3=O)cc1`?
Answer: Activity [1]: Active; Activity [2]: inactive; Kd [3]: 2.7 µM; Activity [4]: Active; Kd [5]: 19.8 µM; Kd [6]: 18 µM; Activity [7]: inactive; IC50 (SiHa [8]): 16.4 µM

Question: Which results are given for `O=C(CCN1CCCC1)Nc1ccc(/C=C2\CCCn3c2nc2cc(NC(=O)CCN4CCCC4)ccc2c3=O)cc1`?
Answer: Activity [1]: Active; Ratio [9]: 2.3; Activity [2]: inactive; Activity [4]: Active; Kd [5]: 10.4 µM; Kd [6]: 24.6 µM; Activity [7]: inactive

Question: Which Activity [10] does the source give for `CCN(CC)CCCNc1cc2nc3n(c(=O)c2cc1F)CC/C3=C\c1ccc(N(CC)CC)cc1` here?
Answer: The Activity was “inactive”.

Question: What about the Ratio [9] of the same compound?
Answer: Its Ratio is 2.1 to 2.6.

Question: And the Activity [2]?
Answer: The Activity was “inactive”.

Question: What about the Kd [6] of the same compound?
Answer: Its Kd is 48.5 µM.

Question: And the Activity [7]?
Answer: Its Activity is “inactive”.

Question: Which Activity (SiHa [11]) does the source give for `COc1cccc2c1C(=O)c1c(O)c3c(c(O)c1C2=O)C[C@@](O)(C(=O)CO)C[C@@H]3O[C@H]1C[C@H](N)[C@H](O)[C@H](C)O1` [DOXORUBICIN] here?
Answer: Its Activity is 165.9 mg.

Question: And the Activity (Mus musculus)?
Answer: The Activity was “Toxic”.

Question: And the inhibition in vivo at 1 mg/kg (SiHa [12])?
Answer: Its inhibition in vivo at 1 mg/kg is 67.6%.

Question: For `CN(C)CCNc1cc2nc3n(c(=O)c2cc1F)CC/C3=C\c1ccc(OCc2ccccc2)cc1O`, which Ratio [9] is on record?
Answer: Its Ratio is > 3.

Question: And the Activity [2]?
Answer: Its Activity is “inactive”.

Question: What about the Kd [5] of the same compound?
Answer: Its Kd is 8.1 µM.

Question: What about the Kd [6] of the same compound?
Answer: The Kd was 6.4 µM.

Question: What about the Activity [7] of the same compound?
Answer: Its Activity is “inactive”.

Question: For `O=c1c2cc(F)c(NCCCN3CCOCC3)cc2nc2n1CC/C2=C\c1ccc(OCc2ccccc2)cc1`, which Ratio [9] is on record?
Answer: Its Ratio is 2.1 to 2.6.

Question: And the Activity [2]?
Answer: Its Activity is “inactive”.

Question: And the Kd [5]?
Answer: The Kd was 18.4 µM.

Question: And the Kd [6]?
Answer: The Kd was 22.3 µM.

Question: And the Activity [7]?
Answer: The Activity was “inactive”.

Question: With `CN(C)CCCNc1cc2nc3n(c(=O)c2cc1F)CC/C3=C\c1ccc(/C=C/c2ccccn2)cc1` as the compound, how does the Ratio [9] read?
Answer: Its Ratio is > 3.

Question: And the Activity [2]?
Answer: Its Activity is “inactive”.

Question: What about the Kd [5] of the same compound?
Answer: Its Kd is 8.5 µM.

Question: What about the Kd [6] of the same compound?
Answer: Its Kd is 10.8 µM.

Question: And the Activity [7]?
Answer: Its Activity is “inactive”.

Question: Which results are given for `CCN(CC)CCCNc1cc2nc3n(c(=O)c2cc1F)CC/C3=C\c1ccc(OCc2ccccc2)cc1`?
Answer: Ratio [9]: > 3; Activity [2]: inactive; Kd [5]: 14.6 µM; Kd [6]: 20.6 µM; Activity [7]: inactive

Question: With `CCN(CC)CCCNC(=O)c1ccc(/C=C2\CCn3c2nc2cc(NCCN4CCCC4)c(F)cc2c3=O)cc1` as the compound, how does the Kd [3] read?
Answer: Its Kd is 3.8 µM.

Question: What about the Kd [5] of the same compound?
Answer: The Kd was 7.6 µM.

Question: What does the source list for `O=c1c2cc(F)c(NCCCN3CCCC3)cc2nc2n1CC/C2=C\c1ccc(OCc2ccccc2)cc1O`?
Answer: Ratio [9]: > 3; Activity [2]: inactive; Kd [5]: 11.5 µM; Kd [6]: 10.8 µM; Activity [7]: inactive

Question: With `CCN(CC)CCCNc1cc2nc3n(c(=O)c2cc1F)CC/C3=C\c1ccc(OCc2ccccc2)cc1O` as the compound, how does the Ratio [9] read?
Answer: Its Ratio is > 3.

Question: And the Activity [2]?
Answer: Its Activity is “inactive”.

Question: What about the Kd [5] of the same compound?
Answer: Its Kd is 4.6 µM.

Question: And the Kd [6]?
Answer: Its Kd is 3.4 µM.

Question: What about the Activity [7] of the same compound?
Answer: Its Activity is “inactive”.

Question: Which results are given for `CC(=O)Oc1ccc(/C=C2\CCn3c2nc2cc(NCCCN(C)C)c(F)cc2c3=O)cc1`?
Answer: Activity [2]: inactive; Kd [3]: 35.8 µM; Kd [5]: 10.1 µM; Kd [6]: 18.9 µM; Activity [7]: inactive

From ChEMBL document CHEMBL4017489, “Design, Synthesis, and Evaluation of New Selective NM23-H2 Binders as c-MYC Transcription Inhibitors via Disruption of the NM23-H2/G-Quadruplex Interaction” (J Med Chem, 2017)
